PostGolgi yeast = growth inhibition of a yeast mutant, post-Golgi transport screen | 98,000 compounds, 0.9% hits | post-Golgi transport phenotypic cell assay | inhibition, % at 10 µM;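 also: yeast cells grown in 1536-well plates; yeast grown about 18 h at 30C before absorbance read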
PLAP activator = activates human placental alkaline phosphatase; P05187; purified PLAP enzyme, luminescent substrate read-out; active compounds read high; activation fold at 20 µM; 96,000 compounds, 1.2% hits; in the data active = activation fold above about 2
Target sequence (P05187 whole entry, looked up): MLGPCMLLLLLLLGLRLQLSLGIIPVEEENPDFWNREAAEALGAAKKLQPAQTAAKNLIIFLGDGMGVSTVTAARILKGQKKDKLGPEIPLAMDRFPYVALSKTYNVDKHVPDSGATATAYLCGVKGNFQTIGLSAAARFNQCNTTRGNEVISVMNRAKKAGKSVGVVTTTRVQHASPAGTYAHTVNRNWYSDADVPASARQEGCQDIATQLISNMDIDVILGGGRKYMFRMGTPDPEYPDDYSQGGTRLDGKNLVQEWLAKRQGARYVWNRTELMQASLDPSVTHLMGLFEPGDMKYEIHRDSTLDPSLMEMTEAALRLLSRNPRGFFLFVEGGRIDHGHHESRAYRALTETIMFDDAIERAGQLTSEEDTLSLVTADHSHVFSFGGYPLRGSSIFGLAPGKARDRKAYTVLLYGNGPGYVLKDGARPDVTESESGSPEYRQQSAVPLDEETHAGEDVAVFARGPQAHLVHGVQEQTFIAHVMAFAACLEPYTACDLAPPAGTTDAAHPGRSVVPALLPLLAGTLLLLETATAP
Ecoli tolC = E. coli tolC mutant growth inhibition; E. coli BW25113 tolC mutant growth, OD615; growth inhibition, % at 10 µM (by protocol); 65,000 compounds, 2.2% hits; AID 573;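 active = growth inhibition at or above a cutoff equal to the mean over every tested compound plus 3 SD, cut at about 60% in these data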;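 also: growth measured after 20 h incubation at 37 °C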
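signal = optical density read at 615 nm | test system = E. coli ΔtolC::kan strain BW25113 | timing = 20 h compound exposure of bacteria at 37 °C | buffer or medium = LB medium plus 50 µg/mL kanamycin | compound dosing = 10 µM final, single dose | evaluation = % inhibition of E. coli growth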
E coli WT exp = growth inhibitors of E. coli BW25113 wild type | OD600 absorbance | growth inhibition, % at 100 µM | 98,000 compounds, 0.15% hits;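 active = growth inhibition above about 50% at one test dose, limit read from the data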;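 also: growth measured after 20 h incubation at 37 °C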
PostGolgi ctrl = growth of the yeast control strain, post-Golgi counter-screen | 98,000 compounds, 5% hits | inhibition, % at 10 µM | efflux-deficient yeast background strain, growth absorbance A615, 16 h
HePTP inh = human HePTP phosphatase inhibition | 110,000 compounds, 0.64% hits | recombinant HePTP phosphatase activity, OD absorbance | inhibition, % at 20 µM | P35236; in the data active = inhibition above about 50%
Large screens that a line does not name were inactive. Hits are enriched below; roughly 5.4% of the tested compounds scored in any of these assays. Rule as the data show it, unless noted: active = inhibition above about 30%; inactive = the rest.

COC(=O)c1cc2cc(NS(=O)(=O)c3ccc(C)cc3)ccc2s1	PostGolgi ctrl 51.9 (no result: PLAP activator, Ecoli tolC, HePTP inh)
Cc1ccc(-c2noc(CN(C(=O)c3cccs3)C(C)C)n2)cc1	none
COC(=O)c1c(C)oc2ccc(OC(=O)c3cccs3)cc12	Ecoli tolC 84
O=C(Nc1ccc(S(=O)(=O)N2CCCc3ccccc32)cc1)C1CCCO1 (stereo unspecified)	Ecoli tolC 68
O=C(NC(C(=O)c1ccccc1)N1CCCCC1)c1ccccc1 (stereo unspecified)	PostGolgi yeast 38
COC(=O)c1ccccc1S(=O)(=O)N(Cc1ccco1)Cc1cc2cc(OC)ccc2[nH]c1=O	none
CCOC(=O)N1CCN(c2ncnc3nc[nH]c23)CC1	none
CCOc1ccc2[nH]c(=O)c(CN(Cc3cccs3)C(CC)c3nnnn3C(C)(C)CC)cc2c1 (stereo unspecified)	PostGolgi ctrl 37.0
Cc1ccc(S(=O)(=O)NCCn2c(C)cc3ccccc32)cc1	none
CCCS(=O)(=O)N1CCN(C(=O)c2ccccc2F)CC1	none (no result: PLAP activator)
Cn1c(Oc2ccccc2NCc2cc(Br)ccc2O)cc(=O)n(C)c1=O	Ecoli tolC 65
COc1cccc2c1nc(C)c1cc(C)oc12	PostGolgi ctrl 31
COC(=O)c1cc(C(=O)NC2CCSC2=O)cc([N+](=O)[O-])c1 (stereo unspecified)	HePTP inh 102 (no result: PostGolgi yeast, PLAP activator, Ecoli tolC, E coli WT exp, PostGolgi ctrl)
CCOC(=O)c1oc2ccccc2c1NC(=O)c1cccc(OC)c1OC	PostGolgi ctrl 46
BrC(=C\c1ccccc1)/C=N/N1CCN(c2ccccn2)CC1	PostGolgi ctrl 38 (no result: Ecoli tolC, HePTP inh)
CC(=O)OCc1nc2ccccc2s1	none (no result: Ecoli tolC, HePTP inh)
CN(CC(=O)Nc1ccc(C#N)cc1)Cc1ccc(Cl)cc1Cl	PostGolgi ctrl 40.9 (no result: Ecoli tolC, HePTP inh)
Cc1onc(-c2ccccc2Cl)c1C(=O)Nc1ccccc1C(=O)O	none (no result: PostGolgi yeast, PLAP activator, Ecoli tolC, E coli WT exp, PostGolgi ctrl)
OC1CCNC(=S)N1c1ccccc1 (stereo unspecified)	none (no result: PostGolgi yeast, PLAP activator, Ecoli tolC, E coli WT exp, PostGolgi ctrl)
CCC1SC(=NC(=O)c2ccc(Cl)c(Cl)c2)NC1=O (stereo unspecified)	PostGolgi ctrl 35
NC(=O)c1ccc(NC(=O)Nc2cccc3ccccc23)cc1	none (no result: PostGolgi yeast, PLAP activator, Ecoli tolC, E coli WT exp, PostGolgi ctrl)
CCn1c(=N)n(CC(=O)C23CC4CC(CC(C4)C2)C3)c2ccccc21	Ecoli tolC 99, PostGolgi ctrl 35
CCCc1cc(=O)oc2c(CN3CCCC3)c(O)ccc12	none
CC(=O)c1ccc(-n2nncc2C(C)(C)C)cc1	PostGolgi ctrl 33
Clc1ccc(Sc2oc(/C=N/n3cnnc3)cc2Br)cc1	PostGolgi ctrl 47
O=C(NC(C(=O)c1ccccc1)n1ccc(=O)[nH]c1=O)c1ccccc1 (stereo unspecified)	PostGolgi ctrl 30
O=C(NC1CC2CCC1C2)C1COc2ccccc2O1 (stereo unspecified)	PostGolgi ctrl 31
CC(NC(=O)Cc1cccs1)c1ccncc1 (stereo unspecified)	none
CC(=O)Nc1ccc(NC(=O)CN2CCCCC2)cc1	none (no result: PostGolgi yeast, PLAP activator, Ecoli tolC, E coli WT exp, PostGolgi ctrl)
CC(=O)Nc1ccc(NS(=O)(=O)c2ccc(F)cc2)cc1	none (no result: PostGolgi yeast, PLAP activator, Ecoli tolC, E coli WT exp, PostGolgi ctrl)
COC(=O)CNC(=O)CSc1nc(N)cc(=O)[nH]1	PostGolgi ctrl 31 (no result: Ecoli tolC, HePTP inh)
O=C1c2[nH]nc(-c3ccccc3O)c2C(c2ccc(F)cc2)N1CC1CCCO1 (stereo unspecified)	none
CC(C)(C)c1nc(SCC(=O)Nc2nc3c(s2)CCCC3)c2ccccc2n1	PostGolgi ctrl 34 (no result: Ecoli tolC, HePTP inh)
Cc1ccc(NCc2nnc(SCCN3CCCCC3)n2CC2CCCO2)cc1Cl (stereo unspecified)	PLAP activator 2
Cc1ccc(N2CCN(C(=O)c3ccccc3)CC2)c(C)c1	none
CCCc1cc(=O)oc2c(CN3CCCC3)c(O)c(Cl)cc12	PLAP activator 2.9
O=C(NCc1ccco1)c1cnn2c(C(F)F)cc(-c3ccccc3)nc12	none
O=C1/C(=C\c2cc3c(cc2[N+](=O)[O-])OCO3)SC(=S)N1c1ccccc1	none (no result: PostGolgi yeast, PLAP activator, Ecoli tolC, E coli WT exp, PostGolgi ctrl)
CC(NC(=O)Cc1cccs1)c1ccc2c(c1)OCO2 (stereo unspecified)	PostGolgi ctrl 37
COc1ccc(CC(=O)OCC(=O)Nc2ncc(Cl)cc2Cl)cc1	none
CCOc1ccc(CCNC(=O)C2CCC(=O)N2C2CCCCC2)cc1OCC (stereo unspecified)	PostGolgi ctrl 36
O=C(Nc1ccc2snnc2c1)Nc1cccc2ccccc12	PostGolgi ctrl 49 (no result: Ecoli tolC, HePTP inh)
CC(C)(C)c1cnnn1-c1ccc(NC(=O)c2ccc(Br)o2)cc1	PostGolgi ctrl 44
CN1CC(=O)NC1=NC(=O)C12CC3CC(CC(C3)C1)C2	PLAP activator 2.6
O=C(CSc1nc(Cc2ccccc2)nc2ccccc12)Nc1nc2c(s1)CCCC2	PostGolgi ctrl 40 (no result: Ecoli tolC, HePTP inh)

Screening data deposited in PubChem by several laboratories.
